Test results: ChEMBL document CHEMBL1122393, “Potent antagonists of the antidiuretic responses to arginine-vasopressin based on modifications of [1-(beta-mercapto-beta,beta-cyclopentamethylenepropionic acid),2-D- phenylalanine,4-valine]arginine-vasopressin at position 4” (J Med Chem, 1983)
Numbered stars: 1 amine (or outer) side, 2 acyl side, 3 side chain; on linkers, the order of the positions; unused ones are H or OH. Bridge positions count the residues as written; N and C are the ends. Square brackets hold non-standard residues; d marks the D form. Peptide text beside a SMILES is read from it. X1 = O=C(CC1(S[*:2])CCCCC1)[*:1]

Tests used:
Rattus norvegicus [1] = species: Rattus norvegicus; assay: Effective dose of compound was determined for anti-vasopressor potency in rat; format: functional
In short: (§1)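 Intravenous vasopressor assay in phenoxybenzamine-treated rats under urethane anaesthesia, with the USP posterior pituitary reference standard as agonist. Each antagonist was given at two doses. The effective dose (nmol/kg) is the dose that cuts the response to 2x units of agonist to the response to 1x unit given before antagonist. It was interpolated on a log scale between the two doses.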

Rattus norvegicus [2] = species: Rattus norvegicus; assay: Effective dose of compound was determined for antiantidiuretic potency in rats; format: functional, Urine
In short: (§2)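 Antidiuretic assay in rats under ethanol anaesthesia, with the USP posterior pituitary reference standard as agonist, given intravenously. The standard was injected 20 min after antagonist, or 10 min for analogues without agonism. Two antagonist doses were used, and the effective dose (nmol/kg) was log-interpolated as the dose reducing the 2x-unit response to the 1x-unit response. In vivo pA2 = −log(effective dose/estimated volume of distribution).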

Rattus norvegicus [3] = assay: (§3) In vivo anti-oxytocic potency of compound was determined in rat uterus; format: functional
In short: (§4)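 Rat uterus in situ, with synthetic oxytocin as agonist. Two antagonist doses were used, and the effective dose (nmol/kg) was interpolated on a log scale as the dose reducing the 2x-unit response to the 1x-unit response.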

[4] = Ratio of anti-oxytocic ED to antidiuretic ED was determined; format: functional, Urine
In short: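 Ratio computed as antioxytocic effective dose divided by antiantidiuretic effective dose. Both effective doses are defined as the dose (nmol/kg) that reduces the 2x-unit agonist response to the 1x-unit response.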

[5] = Ratio of anti-vasopressor ED to antidiuretic ED was determined; format: functional, Urine
In short: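 Ratio computed as antivasopressor effective dose divided by antiantidiuretic effective dose. Both effective doses come from intravenous rat assays and are defined as the dose (nmol/kg) that reduces the 2x-unit agonist response to the 1x-unit response.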

Rattus norvegicus [6] = species: Rattus norvegicus; assay: In vitro anti-oxytocic potency of compound in rat uterus in absence of Mg; format: functional; details: read-out: pA2 (converted)
In short: (§5)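 Oxytocic antagonism on isolated rat uteri, with the USP posterior pituitary reference standard as agonist. Potency is expressed as a pA2 value.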

Rattus norvegicus [7] = assay: The compound tested in vivo for anti-vasopressor potency in rats; format: functional, organism-based; details: read-out: pA2 (converted); in short: as §1
Rattus norvegicus [8] = assay: In vivo antiantidiuretic potency of compound was determined in rats; format: functional, organism-based; details: Urine, read-out: pA2 (converted); in short: as §2
Rattus norvegicus [9] = species: Rattus norvegicus; assay: In vitro anti-oxytocic potency of compound in rat uterus in presence of 0.5 mM of Mg; format: functional; details: read-out: pA2 (converted); in short: as §5
Rattus norvegicus [10] = assay: as §3; format: functional, organism-based; details: read-out: pA2 (converted); in short: as §4
Rattus norvegicus [11] = species: Rattus norvegicus; assay: Effective dose of compound was determined for anti-vasopressor potency in rat; Weak agonist; format: functional, organism-based; details: filed as partial agonist
Rattus norvegicus [12] = species: Rattus norvegicus; assay: Effective dose of compound was determined for antiantidiuretic potency in rats; Weak agonist; format: functional, organism-based; details: Urine, filed as partial agonist
In short: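 Intravenous antidiuretic assay in rats under ethanol anesthesia. The agonist was the USP posterior pituitary reference standard, injected 20 min after the antagonist to allow recovery from initial antidiuretic responses. Antagonist was given at high and low doses. The effective dose (nmol/kg) reduces the response to 2x units of agonist to that of 1x unit given before antagonist, log-interpolated.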

| Structure (SMILES) | ED (Rattus norvegicus [1]) | ED (Rattus norvegicus [2]) | ED (Rattus norvegicus [3]) | ED ratio [4] | ED ratio [5] | Kb (Rattus norvegicus [6]) | Kb (Rattus norvegicus [7]) | Kb (Rattus norvegicus [8]) | Kb (Rattus norvegicus [9]) | Kb (Rattus norvegicus [10]) | ED (Rattus norvegicus [11]) | ED (Rattus norvegicus [12]) |
| --- | --- | --- | --- | --- | --- | --- | --- | --- | --- | --- | --- | --- |
| NC(=O)CC[C@@H]1NC(=O)[C@H](Cc2ccccc2)NC(=O)[C@@H](Cc2ccccc2)NC(=O)CC2(CCCCC2)SSC[C@@H](C(=O)N2CCC[C@H]2C(=O)N[C@@H](CCCN=C(N)N)C(=O)NCC(N)=O)NC(=O)[C@H](CC(N)=O)NC1=O [listing 1 of 2 here] | 0.3 nM/kg | 4.3 nM/kg | 4 nM/kg | 0.9 | 0.07 |  |  |  |  |  |  |  |
| NC(=O)CNC(=O)[C@H](CCCN=C(N)N)NC(=O)[C@@H]1CCCN1C(=O)[C@@H]1CSSC2(CCCCC2)CC(=O)N[C@H](Cc2ccccc2)C(=O)N[C@@H](Cc2ccccc2)C(=O)N[C@@H](Cc2ccccc2)C(=O)N[C@@H](CC(N)=O)C(=O)N1 | 25 nM/kg | 65 nM/kg |  |  | 0.5 | 26.9 nM | 355 nM | 851 nM | 21.4 nM |  |  |  |
| CC[C@H](C)[C@@H]1NC(=O)[C@H](Cc2ccccc2)NC(=O)[C@@H](Cc2ccccc2)NC(=O)CC2(CCCCC2)SSC[C@@H](C(=O)N2CCC[C@H]2C(=O)N[C@@H](CCCN=C(N)N)C(=O)NCC(N)=O)NC(=O)[C@H](CC(N)=O)NC1=O ([dF]FINCPRG-NH2; linker N-5 via X1) | 0.99 nM/kg | 0.46 nM/kg | 5.8 nM/kg | 13 | 2.2 | 9.12 nM | 13.8 nM | 5.75 nM | 6.46 nM | 77.6 nM |  |  |
| CC[C@@H]1NC(=O)[C@H](Cc2ccccc2)NC(=O)[C@@H](Cc2ccccc2)NC(=O)CC2(CCCCC2)SSC[C@@H](C(=O)N2CCC[C@H]2C(=O)N[C@@H](CCCN=C(N)N)C(=O)NCC(N)=O)NC(=O)[C@H](CC(N)=O)NC1=O | 1.4 nM/kg | 0.77 nM/kg | 2.4 nM/kg |  |  | 18.6 nM | 20 nM | 11 nM |  | 30.2 nM |  |  |
| CCCC[C@@H]1NC(=O)[C@H](Cc2ccccc2)NC(=O)[C@@H](Cc2ccccc2)NC(=O)CC2(CCCCC2)SSC[C@@H](C(=O)N2CCC[C@H]2C(=O)N[C@@H](CCCN=C(N)N)C(=O)NCC(N)=O)NC(=O)[C@H](CC(N)=O)NC1=O | 2.1 nM/kg | 5.6 nM/kg |  |  | 0.4 | 28.8 nM | 30.2 nM | 75.9 nM | 16.6 nM |  |  |  |
| CC(C)[C@@H]1NC(=O)[C@H](Cc2ccccc2)NC(=O)[C@@H](Cc2ccccc2)NC(=O)CC2(CCCCC2)SSC[C@@H](C(=O)N2CCC[C@H]2C(=O)N[C@@H](CCCN=C(N)N)C(=O)NCC(N)=O)NC(=O)[C@H](CC(N)=O)NC1=O ([dF]FVNCPRG-NH2; linker N-5 via X1) | 0.58 nM/kg | 0.67 nM/kg | 8.9 nM/kg |  | 0.9 |  |  |  |  |  |  |  |
| CCC[C@@H]1NC(=O)[C@H](Cc2ccccc2)NC(=O)[C@@H](Cc2ccccc2)NC(=O)CC2(CCCCC2)SSC[C@@H](C(=O)N2CCC[C@H]2C(=O)N[C@@H](CCCN=C(N)N)C(=O)NCC(N)=O)NC(=O)[C@H](CC(N)=O)NC1=O | 1.4 nM/kg | 6.9 nM/kg |  |  | 0.2 | 9.33 nM | 18.6 nM | 102 nM | 19.1 nM |  |  |  |
| CC(C)C[C@@H]1NC(=O)[C@H](Cc2ccccc2)NC(=O)[C@@H](Cc2ccccc2)NC(=O)CC2(CCCCC2)SSC[C@@H](C(=O)N2CCC[C@H]2C(=O)N[C@@H](CCCN=C(N)N)C(=O)NCC(N)=O)NC(=O)[C@H](CC(N)=O)NC1=O | 1.3 nM/kg | 66 nM/kg |  |  | 0.02 |  | 20 nM | 851 nM | 13.2 nM |  |  |  |
| C[C@@H](O)[C@@H]1NC(=O)[C@H](Cc2ccccc2)NC(=O)[C@@H](Cc2ccccc2)NC(=O)CC2(CCCCC2)SSC[C@@H](C(=O)N2CCC[C@H]2C(=O)N[C@@H](CCCN=C(N)N)C(=O)NCC(N)=O)NC(=O)[C@H](CC(N)=O)NC1=O | 2.9 nM/kg | 1.7 nM/kg | 3.2 nM/kg | 1.9 | 1.7 | 9.12 nM | 41.7 nM | 24 nM | 9.77 nM | 44.7 nM |  |  |
| NC(=O)CNC(=O)[C@H](CCCN=C(N)N)NC(=O)[C@@H]1CCCN1C(=O)[C@@H]1CSSC2(CCCCC2)CC(=O)N[C@H](Cc2ccccc2)C(=O)N[C@@H](Cc2ccccc2)C(=O)NCC(=O)N[C@@H](CC(N)=O)C(=O)N1 | 11 nM/kg | 97 nM/kg |  |  | 0.11 | 17.4 nM | 162 nM | 1410 nM | 46.8 nM |  |  |  |
| NC(=O)CC[C@@H]1NC(=O)[C@H](Cc2ccccc2)NC(=O)[C@@H](Cc2ccccc2)NC(=O)CC2(CCCCC2)SSC[C@@H](C(=O)N2CCC[C@H]2C(=O)N[C@@H](CCCN=C(N)N)C(=O)NCC(N)=O)NC(=O)[C@H](CC(N)=O)NC1=O [listing 2 of 2 here] |  |  |  |  |  | 2.57 nM | 4.47 nM | 61.7 nM | 3.72 nM | 56.2 nM |  |  |
| C[C@@H]1NC(=O)[C@H](Cc2ccccc2)NC(=O)[C@@H](Cc2ccccc2)NC(=O)CC2(CCCCC2)SSC[C@@H](C(=O)N2CCC[C@H]2C(=O)N[C@@H](CCCN=C(N)N)C(=O)NCC(N)=O)NC(=O)[C@H](CC(N)=O)NC1=O | 1.9 nM/kg | 2.2 nM/kg |  |  | 0.9 | 20.9 nM | 28.2 nM | 30.2 nM | 18.6 nM |  |  |  |
| NC(=O)CNC(=O)[C@H](CCCN=C(N)N)NC(=O)[C@@H]1CCCN1C(=O)[C@@H]1CSSC2(CCCCC2)CC(=O)N[C@H](Cc2ccccc2)C(=O)N[C@@H](Cc2ccccc2)C(=O)N2CCC[C@H]2C(=O)N[C@@H](CC(N)=O)C(=O)N1 |  |  |  |  |  | 1740 nM |  |  | 3720 nM |  | Partial agonist | Partial agonist |
| NC(=O)CNC(=O)[C@H](CCCN=C(N)N)NC(=O)[C@@H]1CCCN1C(=O)[C@@H]1CSSC2(CCCCC2)CC(=O)N[C@H](Cc2ccccc2)C(=O)N[C@@H](Cc2ccccc2)C(=O)N[C@@H](CC2CCCCC2)C(=O)N[C@@H](CC(N)=O)C(=O)N1 | 9 nM/kg | 4.6 nM/kg |  |  | 2 | 16.6 nM | 200 nM | 64.6 nM | 25.7 nM |  |  |  |
| NC(=O)CNC(=O)[C@H](CCCN=C(N)N)NC(=O)[C@@H]1CCCN1C(=O)[C@@H]1CSSC2(CCCCC2)CC(=O)N[C@H](Cc2ccccc2)C(=O)N[C@@H](Cc2ccccc2)C(=O)N[C@@H](Cc2ccc(O)cc2)C(=O)N[C@@H](CC(N)=O)C(=O)N1 | 22 nM/kg | ~178 nM/kg |  |  | 0.12 | 20.9 nM | 263 nM | ~2690 nM | 37.2 nM |  |  |  |
